# The source made the active and inactive calls. The rule behind the calls is not given here.
# Legend:
# [1] = tested on: Trypanosoma brucei rhodesiense; assay: Antiprotozoal activity against bloodstream form of Trypanosoma brucei rhodesiense STIB 900 after 72 hrs by microplate fluorometry; type: functional, organism-based; conditions: STIB 900, 72 h
# How it was run: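 Bloodstream forms (10⁴/well) in MEM with 2-mercaptoethanol and 15% heat-inactivated horse serum, serial dilutions 90 to 0.123 µg/mL, 72 h at 37 °C under 5% CO₂. Alamar Blue added for a further 2–4 h. Fluorescence read at ex 536 / em 588 nm and expressed as percent of control. Melarsoprol standard.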
# [2] = Selectivity index, ratio of IC50 for rat L6 cells to IC50 for bloodstream form of Trypanosoma brucei rhodesiense STIB 900; type: toxicity, cell-based; conditions: read-out: Ratio IC50
# How it was run: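 Medium was MEM with 2-mercaptoethanol and 15% heat-inactivated horse serum, dilutions 90 to 0.123 µg/mL. Wells held 10^4 STIB 900 bloodstream forms or rat L-6 myoblasts. Dye was added for a further 2–4 h, then fluorescence read (ex 536/em 588 nm) as % of control. SI is L-6 IC50 over parasite IC50.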
# Plasmodium falciparum = assay: Antiprotozoal activity against chloroquine- and pyrimethamine-resistant Plasmodium falciparum K1 after 48 hrs by [3H]-hypoxanthine incorporation assay; type: functional, organism-based
# How it was run: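 Infected human red cells in RPMI 1640 with 5% Albumax, exposed to serial dilutions from 5 to 0.078 µg/mL for 48 h at 37 °C under reduced oxygen. [3H]-hypoxanthine (0.5 µCi/well) added, then a further 24 h. Cells harvested onto filters and scintillation counted as % of untreated control. IC50 taken from sigmoidal curves; duplicate, repeated once.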
# [3] = Selectivity index, ratio of IC50 for rat L6 cells to IC50 for chloroquine- and pyrimethamine-resistant Plasmodium falciparum K1; type: toxicity, cell-based; conditions: L6 cells versus Plasmodium falciparum K1, read-out: Ratio IC50
# How it was run: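 The L-6 IC50 comes from the 72 h Alamar Blue assay on rat myoblasts (MEM, 15% horse serum, 90–0.123 µg/mL). The K1 IC50 comes from [3H]-hypoxanthine uptake by infected human red cells: 48 h exposure to 5–0.078 µg/mL, then 24 h with label. SI is L-6 IC50 over K1 IC50.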
# L6 = assay: Cytotoxicity against rat L6 cells after 72 hrs by microplate fluorometry; type: cell-based; conditions: L6, 72 h
# How it was run: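 Rat skeletal myoblasts (L-6) run in the same Alamar Blue microplate format: MEM with 2-mercaptoethanol and 15% heat-inactivated horse serum, dilutions 90 to 0.123 µg/mL, 72 h at 37 °C in 5% CO₂. Alamar Blue for a further 2–4 h, fluorescence at ex 536 / em 588 nm as percent of control. Mefloquine standard.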
# Plasmodium berghei [4] = assay: Antiprotozoal activity against Plasmodium berghei ANKA infected in NMRI mouse assessed as reduction in parasitemia at 50 mg/kg, ip qd for administered starting 4 h post-infection for 4 consecutive days; set-up: scale not given: the % may be the effect or the level left; conditions: route intraperitoneal
# Plasmodium berghei [5] = assay: Antiprotozoal activity against bloodstream form of Plasmodium berghei ANKA infected in NMRI mouse assessed as mean survival time at 50 mg/kg, ip qd for administered starting 4 h post-infection for 4 consecutive days (reference value: 6 to 7 days); conditions: route intraperitoneal
# [6] = tested on: Trypanosoma brucei rhodesiense; assay: Antiprotozoal activity against bloodstream form of Trypanosoma brucei rhodesiense STIB 900 infected in NMRI mouse assessed as reduction in parasitemia at 50 mg/kg, ip qd for administered 3 days post-inoculation for 4 consecutive days; type: functional, organism-based; set-up: dose 50 mg/kg
Compound,IC50 [1] [nM],selectivity ratio [2],IC50 (Plasmodium falciparum) [nM],selectivity ratio [3],IC50 (L6) [nM],Activity (Plasmodium berghei [4]) [%],Time (Plasmodium berghei [5]) [days],Activity [6]
CN1CCN(C23CC(NC(=O)CN4CCCC4)C(C(c4ccccc4)C2)C(c2ccccc2)C3)CC1 (racemic),250,111,280,99.3,27800,–,–,–
CN1CCN(C23CC(NC(=O)CCN4CCCCC4)C(C(c4ccccc4)C2)C(c2ccccc2)C3)CC1 (racemic),1270,12.1,230,66.7,15400,–,–,–
c1ccc(C2CC3(N4CCCCC4)CC(NCCCN4CCCC4)C2C(c2ccccc2)C3)cc1 (racemic),2020,13.4,–,–,–,–,–,–
CCN(CC)CCCN1CCC2(N3CCN(C)CC3)CC(c3ccccc3)C1C(c1ccccc1)C2 (racemic),2560,26.6,60,1140,68100,17,4,–
c1ccc(C2CC3(N4CCCCC4)CCN(CCCN4CCCCC4)C2C(c2ccccc2)C3)cc1 (racemic),–,7.5,–,–,–,–,–,–
CN1CCN(C23CC(NC(=O)CN4CCCCC4)C(C(c4ccccc4)C2)C(c2ccccc2)C3)CC1 (racemic),94,235,350,63.2,22100,–,–,inactive
CN1CCN(C23CC(NCCCN4CCCC4)C(C(c4ccccc4)C2)C(c2ccccc2)C3)CC1 (racemic),1610,14.1,670,33.8,22600,–,–,–
CN1CCN(C23CCN(CCCN4CCCCC4)C(C(c4ccccc4)C2)C(c2ccccc2)C3)CC1 (racemic),2540,11.4,50,577,28900,11,4,–
CN1CCN(C23CC(NC(=O)CCN4CCCC4)C(C(c4ccccc4)C2)C(c2ccccc2)C3)CC1 (racemic),3100,13.6,550,76.7,42200,–,–,–
C[C@@H]1CC[C@H]2[C@@H](C)C(=O)O[C@@H]3O[C@@]4(C)CC[C@@H]1[C@]32OO4 [ARTEMISININ],–,–,6.4,70.4,–,–,–,–
CN1CCN(C23CCN(CCCN4CCCC4)C(C(c4ccccc4)C2)C(c2ccccc2)C3)CC1 (racemic),2590,16.8,60,726,43500,0,4,–
CCN(CC)CCC(=O)NC1CC2(N3CCN(C)CC3)CC(c3ccccc3)C1C(c1ccccc1)C2 (racemic),2290,15.7,670,53.6,35900,–,–,–
CCN(CC)CC(=O)NC1CC2(N3CCN(C)CC3)CC(c3ccccc3)C1C(c1ccccc1)C2 (racemic),670,39.4,370,71.3,26400,–,–,–
CN1CCN(C23CC(NCCC(=O)N4CCCC4)C(C(c4ccccc4)C2)C(c2ccccc2)C3)CC1 (racemic),500,42.9,590,36.4,21400,–,–,–
CCN(CC)C(=O)CNC1CC2(N3CCN(C)CC3)CC(c3ccccc3)C1C(c1ccccc1)C2 (racemic),500,75.9,1160,32.7,37900,–,–,–
CCN(CC)CCCC(C)Nc1ccnc2cc(Cl)ccc12 (centres undefined) [CHLOROQUINE],–,–,–,–,–,99.6,20,–
